Reference: ChEMBL document CHEMBL3526126, “Amide hydrolysis of a novel chemical series of microsomal prostaglandin E synthase-1 inhibitors induces kidney toxicity in the rat” (Drug Metab Dispos, 2013)
In brackets after ≈: the same amount, converted by molar mass. Blank lines part the entries; values can stand above or below the compound they belong to.

Columns and labels:
Rattus norvegicus [1] = assay: Drug level in Wistar Hannover rat treated with [14C]-AZ'7847 at 500 umol/kg, po qd administered for 7 days measured on day 7 by radio monitoring method; type: ADME, organism-based; settings: in vivo, 168 h
[2] = Solubility in rat urine at pH 7 after 5 hrs; type: physicochemical
Procedure, shortened: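 Samples in rat urine at pH 7.0 were incubated at 37°C for 5 hours. They were analysed by HPLC on a C18 column with photodiode array and single mass detection.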

[3] = Cmax in Wistar Hannover rat at 500 umol/kg, po qd measured on day 1; settings: in vivo
[4] = AUC (0 to 24 hrs) in Sprague-Dawley rat at 2000 umol/kg, po qd administered for 7 days measured on day 7; type: ADME, organism-based; parameters: time < 24 hr, dose 2000 umol/kg, route oral; settings: plasma
Procedure, shortened: (§1)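 Toxicity study 2: 2 female satellite rats per dose group. Dosing was once daily by oral gavage (10 ml/kg) for 7 days. Tail-vein EDTA blood was taken at 2, 4, 6, 7 and 24 h on day 1 and on day 7, then chilled and centrifuged to plasma. Parent and M1 were quantified by LC-MS/MS, with M1 measured in negative electrospray mode.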

Rattus norvegicus [5] = assay: Toxicity in Wistar Hannover rat kidney assessed as histopathogical changes at 500 to 2000 umol/kg, po qd administered for 7 days measured on day 8 by hematoxylin/eosin staining-based light microscopic analysis; type: organism-based; settings: in vivo, 168 h
Procedure, shortened: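 Wistar Hannover rats, about 8 weeks old, were gavaged once daily (10 ml/kg) for 7 days. One day after the last dose they were killed by carotid exsanguination under isoflurane/oxygen. Kidneys were fixed in buffered formalin, embedded in paraffin, sectioned, stained with hematoxylin and eosin, and examined by light microscopy.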

Rattus norvegicus [6] = assay: Toxicity in Wistar Hannover rat kidney assessed as increase in plasma creatinine level at 500 to 2000 umol/kg, po qd administered for 7 days measured on day 7; type: organism-based; settings: in vivo, 168 h
Procedure, shortened: (§2)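 Wistar Hannover rats, about 8 weeks old, were acclimatized about 2 weeks and randomized by body weight. Dosing was by oral gavage (10 ml/kg) once daily for 7 days, with vehicle controls. At the end of dosing, plasma (lithium heparin) was taken from the orbital plexus under isoflurane/oxygen anaesthesia, and urea and creatinine were measured.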

Rattus norvegicus [7] = assay: Toxicity in Wistar Hannover rat kidney assessed as crystals in urine at 500 to 2000 umol/kg, po qd administered for 7 days measured on day 7; type: organism-based; settings: in vivo, 168 h
[8] = AUC (0 to 24 hrs) in Wistar Hannover rat at 2000 umol/kg, po qd measured on day 1; settings: plasma
[9] = Cmax in Sprague-Dawley rat at 2000 umol/kg, po qd administered for 7 days measured on day 7; type: ADME, organism-based; parameters: dose 2000 umol/kg, route oral; settings: in vivo; procedure, shortened: as §1
[10] = AUC (0 to 24 hrs) in Sprague-Dawley rat at 500 umol/kg, po qd administered for 7 days measured on day 7; type: ADME, organism-based; parameters: dose 500 umol/kg, time < 24 hr, route oral; settings: plasma; procedure, shortened: as §1
[11] = Cmax in Sprague-Dawley rat at 500 umol/kg, po qd administered for 7 days measured on day 7; type: ADME, organism-based; parameters: dose 500 umol/kg, route oral; settings: in vivo; procedure, shortened: as §1
[12] = Cmax in Wistar Hannover rat at 2000 umol/kg, po qd measured on day 1; settings: in vivo
Rattus norvegicus [13] = assay: Toxicity in Wistar Hannover rat kidney assessed as increase in plasma urea level at 500 to 2000 umol/kg, po qd administered for 7 days measured on day 7; type: organism-based; settings: in vivo, 168 h; procedure, shortened: as §2
[14] = AUC (0 to 24 hrs) in Wistar Hannover rat at 500 umol/kg, po qd measured on day 1; settings: plasma
Rattus norvegicus [15] = assay: Drug metabolism in Wistar Hannover rat assessed as formation of benzene-1,2-disulfonamide metabolite M1 in plasma at 500 umol/kg, po qd administered for 7 days measured on day 7 by radio monitoring method; type: ADME, organism-based; settings: in vivo, 168 h
Rattus norvegicus [16] = assay: Toxicity in Wistar Hannover rat kidney assessed as change in plasma chemistry parameter at 435 umol/kg, po qd administered for 14 days measured on day 14; type: organism-based; settings: in vivo, 336 h
Procedure, shortened: (§3)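 Female Wistar Hannover rats (10 per group), about 8 weeks old, were dosed by oral gavage (10 ml/kg) once daily for 14 days. The compound was given as a solution in 15% (w/v) hydroxypropyl-β-cyclodextrin in 0.2 M meglumine. At the end of dosing, plasma (lithium heparin) was taken from the orbital plexus under isoflurane/oxygen anaesthesia for plasma chemistry.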

[17] = Drug metabolism in cryopreserved human hepatocytes assessed as amide hydrolysis at 1 to 10 uM by LC-MS analysis; type: ADME, cell-based, Hepatocyte
Procedure, shortened: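 Hepatocytes at 1 × 10^6 cells/ml in William's medium incubated at 37°C with gentle shaking under 5% CO2. Substrate was at […]. Metabolites were analysed by LC-MS.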

[18] = AUC (0 to 24 hrs) in Sprague-Dawley rat at 435 umol/kg, po qd measured on day 1; type: ADME, organism-based; parameters: dose 435 umol/kg, time < 24 hr, route oral; settings: plasma
Procedure, shortened: (§4)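 Toxicity study 3: 5 female animals per dose group for TK. The compound was given as a solution in 15% (w/v) hydroxypropyl-β-cyclodextrin in 0.2 M meglumine, by oral gavage (10 ml/kg) once daily for 14 days. Blood was microsampled at 2, 4, 6, 7 and 24 h on day 1 and on the last dosing day. Parent only was measured, not M1.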

[19] = AUC (0 to 24 hrs) in Sprague-Dawley rat at 10 umol/kg, po qd measured on day 1; type: ADME, organism-based; parameters: dose 10 umol/kg, time < 24 hr, route oral; settings: plasma
Procedure, shortened: (§5)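 Single-dose PK in male Sprague-Dawley rats (n = 3). Plasma was profiled over time for parent and for the amide-hydrolysis metabolite M1, and AUC0–24 and Cmax were derived. The dosing protocol follows earlier work.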

[20] = Cmax in Sprague-Dawley rat at 435 umol/kg, po qd administered for 14 days measured on day 14; type: ADME, organism-based; parameters: dose 435 umol/kg, route oral; settings: in vivo; procedure, shortened: as §4
[21] = AUC (0 to 24 hrs) in Sprague-Dawley rat at 900 umol/kg, po qd measured on day 1; type: ADME, organism-based; parameters: time < 24 hr, dose 900 umol/kg, route oral; settings: plasma; procedure, shortened: as §4
[22] = Cmax in Sprague-Dawley rat at 900 umol/kg, po qd measured on day 1; type: ADME, organism-based; parameters: dose 900 umol/kg, route oral; settings: in vivo; procedure, shortened: as §4
[23] = AUC (0 to 24 hrs) in Sprague-Dawley rat at 435 umol/kg, po qd administered for 14 days measured on day 14; type: ADME, organism-based; parameters: dose 435 umol/kg, time < 24 hr, route oral; settings: plasma; procedure, shortened: as §4
Rattus norvegicus [24] = assay: Toxicity in Wistar Hannover rat kidney assessed as crystals in urine at 435 to 900 umol/kg, po qd administered for 14 days measured on day 14; type: organism-based; settings: in vivo, 336 h
[25] = Cmax in Sprague-Dawley rat at 10 umol/kg, po qd measured on day 1; type: ADME, organism-based; parameters: dose 10 umol/kg, route oral; settings: in vivo; procedure, shortened: as §5
[26] = AUC (0 to 24 hrs) in Sprague-Dawley rat at 900 umol/kg, po qd administered for 14 days measured on day 14; type: ADME, organism-based; parameters: dose 900 umol/kg, time < 24 hr, route oral; settings: plasma; procedure, shortened: as §4
[27] = Cmax in Sprague-Dawley rat at 900 umol/kg, po qd administered for 14 days measured on day 14; type: ADME, organism-based; parameters: dose 900 umol/kg, route oral; settings: in vivo; procedure, shortened: as §4
[28] = Cmax in Sprague-Dawley rat at 435 umol/kg, po qd measured on day 1; type: ADME, organism-based; parameters: dose 435 umol/kg, route oral; settings: in vivo; procedure, shortened: as §4
Rattus norvegicus [29] = assay: Toxicity in Wistar Hannover rat kidney assessed as increase in plasma urea level at 435 to 900 umol/kg, po qd administered for 14 days measured on day 14; type: organism-based; settings: in vivo, 336 h; procedure, shortened: as §3
Rattus norvegicus [30] = assay: Toxicity in Wistar Hannover rat kidney assessed as increase in plasma creatinine level at 435 to 900 umol/kg, po qd administered for 14 days measured on day 14; type: organism-based; settings: in vivo, 336 h, in the assay text read “900 umol/kg” for “435 to 900 umol/kg”; procedure, shortened: as §3

Drug metabolism (Rattus norvegicus [1]): metabolite_detected
solubility at 5 h [2]: 83 µM (≈ 19.6 µg/mL)
Cmax [3]: 57 µM
AUC at 24 h [4]: 1250 µM·h
AUC(0-t) at 24 h [8]: 1150 µM·h
Cmax [9]: 80 µM
AUC at 24 h [10]: 1300 µM·h
Cmax [11]: 70 µM
Cmax [12]: 66 µM
AUC(0-t) at 24 h [14]: 1080 µM·h
SMILES: NS(=O)(=O)c1ccccc1S(N)(=O)=O
Activity (Rattus norvegicus [5]): Non-toxic
Activity (Rattus norvegicus [6]): Non-toxic
Activity (Rattus norvegicus [7]): Toxic
Activity (Rattus norvegicus [13]): Non-toxic

Drug metabolism (Rattus norvegicus [15]): metabolite_detected
SMILES: NS(=O)(=O)c1ccccc1S(=O)(=O)N[14C](=O)c1ccc(C#Cc2ccccc2)cc1

Drug metabolism [17]: metabolite_not_detected
AUC(0-t) at 24 h [18]: 2220 µM·h
AUC(0-t) at 24 h [19]: 58 µM·h
Cmax [20]: 415 µM
AUC(0-t) at 24 h [21]: 5030 µM·h
Cmax [22]: 540 µM
AUC at 24 h [23]: 2520 µM·h
Cmax [25]: 11 µM
AUC at 24 h [26]: 5000 µM·h
Cmax [27]: 480 µM
Cmax [28]: 375 µM
SMILES: Cc1cc(C(=O)NS(=O)(=O)c2ccccc2S(N)(=O)=O)ccc1C#CC1CCC1
Activity (Rattus norvegicus [16]): Non-toxic
Activity (Rattus norvegicus [24]): Toxic
Activity (Rattus norvegicus [29]): Toxic
Activity (Rattus norvegicus [30]): Toxic
